The text below walks through data of ChEMBL document CHEMBL1130202, “Biologically active heteroarotinoids exhibiting anticancer activity and decreased toxicity” (J Med Chem, 1997).

Active and inactive are the calls of the source. The rule behind the calls is not given here.

For data set [1], the species on record is Mus musculus. Briefly: Alopecia in mice observed at mid dose 2 with Hypervitaminosis; 1/16. It counts as functional, organism-based.
For data set [2], the species on record is Mus musculus. Briefly: Avoiding pressure on limbs in mice at high dose with Hypervitaminosis; 0/16. The format is functional, organism-based. The conditions noted are these: Limb.
The species named for data set [3] is Mus musculus. Briefly: Skin scaling in mice at high dose with Hypervitaminosis; 0/16. The format is functional, organism-based.
Data set [4] is filed under the species Mus musculus. Briefly: Effect of compound on right testicle to body weight ratios in mice at high dose on day 65; all the animals died by day 65. The format is functional, organism-based. Summed up: (§1)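 Male B6D2F1 mice dosed daily by gavage with compound in corn oil; vehicle 1 (corn oil) controls run to termination on day 65. Low, mid 1, mid 2 and high dose groups, with dosage increases partway through the study. Organ-to-body weight ratios (×1000) taken at necropsy on day 65, reported as mean ± SD for 4 to 8 animals and as % difference from vehicle.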

For data set [5], the species on record is Mus musculus. Briefly: Effect of compound on serum Alkaline phosphatase levels in mice at mid dose 2 on day 29. The format is functional. Summed up:
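Male B6D2F1 mice dosed daily by oral gavage in corn oil at low, mid 1, mid 2 or high dose. Blood sampled on set days (8, 29, 36, 65) for clinical chemistry, serum alkaline phosphatase and triglycerides. Group mean ± SD reported as % relative to vehicle 1; significance p < 0.05 versus corn oil vehicle.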

The species named for data set [6] is Mus musculus. In words: Enlarged lymph in gross pathological observations in mice with hypervitaminosis A at mid dose 1 with gross observations/total number of mice in group; 6/16. The format is functional, organism-based.
The species entered for data set [7] is Mus musculus. Briefly: Enlarged lymph in gross pathological observations in mice with hypervitaminosis A in mice at high dose with gross observations/total number of mice in group; 8/16. The format is functional, organism-based.
Data set [8] is filed under the species Mus musculus. Briefly: Enlarged spleen in Gross pathological observations in mice with hypervitaminosis A at high dose with gross observations/total number of mice in group; 4/16. It counts as functional, organism-based.
Data set [9] is filed under the species Mus musculus. In words: Compound toxicity determined by total dose to termination (day 25/65) in high dose. It counts as functional. Summed up: (§2)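 Male B6D2F1 mice given daily oral gavage in corn oil; dosages increased during the study (day 30 or day 51 depending on compound). Cumulative dose in mg/kg administered up to termination (day 65, or day 25 for TTNPB 0.01/0.05 mg/kg/day groups).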

For data set [10], the species on record is Mus musculus. Briefly: Compound toxicity determined by total dose to termination (day 25/65) in low dose. The format is functional. Summed up: as §2
Data set [11] relates to Mus musculus. In words: Effect of compound on Spleen to body weight ratios in mice at 0.4 mg/kg/day dose on day 65; dead by day 65. It counts as functional, organism-based. Put shortly:
as §1

In data set [12] the test system is Mus musculus. In words: Effect of compound on Spleen to body weight ratios in mice at 0.8 mg/kg/day dose on day 65; dead by day 65. The format is functional, organism-based. Summed up:
as §1

Data set [13] relates to Mus musculus. In words: Effect of compound on right testicle to body weight ratios in mice at 0.05 mg/kg/day dose on day 25; dead on day 65. The format is functional, organism-based.
The subject of data set [14] is Mus musculus. Briefly: Effect of compound on right testicle to body weight ratios in mice at 0.05 mg/kg/day dose; all the animals died by day 65. The format is functional, organism-based.
Data set [15] deals with Mus musculus. In words: Effect of compound on Spleen to body weight ratios in mice at 0.01 mg/kg/day dose; all the animals died by day 65. The format is functional, organism-based.
For data set [16], the system named is Mus musculus. In words: Alopecia observed at 0.4 mg/kg/day dose in mice with hypervitaminosis; 8/16. The format is functional, organism-based.
Data set [17] concerns Mus musculus. Briefly: Avoiding pressure on limbs at 0.01 mg/kg/day dose in mice hypervitaminosis; 0/16. It counts as functional, organism-based. The conditions noted are these: Limb.
Data set [18] deals with Mus musculus. In words: Avoiding pressure on limbs at 0.8 mg/kg/day dose in mice hypervitaminosis; 0/16. To be noted: Limb. It counts as functional, organism-based.
Data set [19] concerns Mus musculus. In words: Enlarged lymph in gross pathological observations with hypervitaminosis A in mice at 0.01 mg/kg/day dose with gross observations/total number of animals in group; 6/8. It counts as functional, organism-based.
In data set [20] the test system is Mus musculus. Briefly: Enlarged lymph in gross pathological observations with hypervitaminosis A in mice at 0.05 mg/kg/day dose with gross observations/total number of animals in group; 8/8. The format is functional, organism-based.
The test system of data set [21] is Mus musculus. Briefly: Enlarged lymph in gross pathological observations with hypervitaminosis A in mice at 0.2 mg/kg/day dose with gross observations/total number of animals in group; 16/16. The format is functional, organism-based.
For data set [22], the system named is Mus musculus. In words: Enlarged spleen in Enlarged spleen in Gross pathological observations with hypervitaminosis A in mice at 0.2 mg/kg/day dose with gross observations/total number of animals in group; 0/16. The format is functional, organism-based.
The subject of data set [23] is Mus musculus. In words: Enlarged spleen in Gross pathological observations with hypervitaminosis A at 0.8 mg/kg/day dose with gross observations/total number of animals in group; 0/16. It counts as functional, organism-based.
Data set [24] deals with Mus musculus. Briefly: Skin scaling at 0.01 mg/kg/day in mice with hypervitaminosis; 4/8. It counts as functional, organism-based.
Data set [25] deals with Mus musculus. Briefly: Skin scaling at 0.2 mg/kg/day in mice with hypervitaminosis; 14/16. It counts as functional, organism-based.
The test system of data set [26] is Mus musculus. In words: Calculated 30-day maximally tolerated dose based on 10% weight loss in mice at 0.05 mg/kg/day. It counts as functional.
Data set [27] in a line: Mortality rate in mice at 0.05 mg/kg/day. The format is ADME, organism-based. The conditions noted are these: mouse, in vivo. Summed up:
(§3)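 Male B6D2F1 mice given compound daily by gavage in corn oil at the stated dose levels, with corn oil vehicle controls. Deaths counted as animals found dead or sacrificed moribund, with day(s) of death recorded. Heteroarotinoid groups ran to day 65 and low-dose reference groups to day 25.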

Data set [28] in a line: Mortality rate in mice at 0.4 mg/kg/day; range (8-19). The format is ADME, organism-based. The conditions noted are these: mouse, in vivo. Put shortly: as §3
The nature of data set [29]: Mortality rate in mice at 0.8 mg/kg/day; range (7-8). The format is ADME, organism-based. To be noted: mouse, in vivo. Put shortly: as §3
The test system of data set [30] is Mus musculus. In words: Effect of compound on Spleen to body weight ratios in mice at 0.1 mg/kg/day dose on day 65; dead by day 65. The format is functional, organism-based. Put shortly:
as §1

The test system of data set [31] is Mus musculus. In words: Average number of fractures per mouse at 0.1 mg/kg/day.
Data set [32] concerns Mus musculus. Briefly: Average number of fractures per mouse at 0.8 mg/kg/day.
In data set [33] the test system is Mus musculus. Briefly: Average number of fractures per mouse at 0.4 mg/kg/day.
The subject of data set [34] is Mus musculus. Briefly: Average number of fractures per mouse at 0.01 mg/kg/day.
Data set [35] deals with Mus musculus. Briefly: Average number of fractures per mouse at 0.2 mg/kg/day; 1/3.
Data set [36] deals with Mus musculus. Briefly: Effect of compound on Spleen to body weight ratios in mice at 0.05 mg/kg/day dose; measured on day 25.
The species entered for data set [37] is Mus musculus. In words: Alopecia in mice observed at high dose with Hypervitaminosis; 4/16. The format is functional, organism-based.
For data set [38], the species on record is Mus musculus. Briefly: Mortality rate in mice in high dose. The format is functional. Put shortly: as §3
For data set [39], the species on record is Mus musculus. Briefly: Mortality rate in mice in low dose. The format is functional. Summed up: as §3
For data set [40], the species on record is Mus musculus. Briefly: Mortality rate in mice in mid dose 1. The format is functional. Summed up: as §3
The species entered for data set [41] is Mus musculus. In words: Fracture incidence in mouse at high dose; 3/8.

Regarding `CC(/C=C/C=C(\C)c1ccc2c(c1)C(C)(C)CCS2)=C\C(=O)O`, the result in data set [1], in data set [2] and in data set [3] was inactive.
Turning to `C/C(=C\c1ccc(C(=O)O)cc1)c1ccc2c(c1)C(C)(C)CCO2`, the Activity entry was “Toxic” in [4]; 106.3 in data set [5]; “Weak activity” in data set [6]; “Weak activity” in data set [7]; “Weak activity” in [8]. Moreover, the results for the Total dose in data set [9] and in [10] were 1176.8 mg/kg and 147.1 mg/kg, respectively.
For the compound `C/C(=C\c1ccc(C(=O)O)cc1)c1ccc2c(c1)C(C)(C)CCC2(C)C`, the Activity result in data set [11] is “Toxic”; in data set [12], “Toxic”; in data set [13], “Toxic”; in data set [14] it was “Toxic”; in data set [15], “Toxic”; in data set [16], “Weak activity”. The Activity entry in [24] is “Weak activity”; in data set [30], “Toxic”; in data set [31], 2; in data set [32], 0; in data set [33], 0.4; in data set [34] it was 0.1. The Activity entry in data set [35] is “Weak activity”; in [36], “Toxic”. Also, the result in [17], in [18], in [22] and in [23] was inactive. For the same compound, the result in data set [19], in [20], in [21] and in data set [25] was Active. In [26], the Max tolerated dose was 0.001 mg/kg. For the same compound, the figures for the Mortality in data set [27], in [28] and in [29] were 3 day of death, 14 day of death and 16 day of death, respectively.
Consider `CC(/C=C/C=C(\C)c1ccc2c(c1)C(C)(C)CCO2)=C\C(=O)O`, for which the Activity entry in data set [37] and in [41] was “Weak activity” in each case. Moreover, the Mortality in data set [38], in data set [39] and in data set [40] was 0 day of death throughout.
